# Reference: ChEMBL document CHEMBL1275392, “Assessment of chemoselective neoglycosylation methods using chlorambucil as a model” (2010)
# What was measured:
# [1] = test system: A549; assay: Growth inhibition of human A549 cells expressing p53 after 7 days by celltiter-glo assay; type: functional; settings: A549, 168 h
# [2] = test system: SK-OV-3; assay: Growth inhibition of human SKOV3 cells after 7 days by celltiter-glo assay; type: functional; settings: SK-OV-3, 168 h
# [3] = test system: MCF7; assay: Growth inhibition of human MCF7 cells after 7 days by celltiter-glo assay; type: functional; settings: MCF7, 168 h
# [4] = Growth inhibition of human p53 deficient Hep3B cells after 7 days by celltiter-glo assay; type: functional, Hep 3B2; settings: 168 h
# Summary of the method: (§1)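 Cells seeded at 500 per well in 384-well plates. Compounds came from 30 mM DMSO stocks, serially diluted and tested in quadruplicate. Incubation was 7 d at 37 °C under 5% CO2. Calcein AM (10 μM) and EthD-1 were added, followed by a fluorescence read. CellTiter-Glo lysis was then done for 10 min at room temperature, with a luminescence read. GI50 came from curve fitting.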
# [5] = test system: DU-145; assay: Growth inhibition of human DU145 cells after 7 days by celltiter-glo assay; type: functional; settings: DU-145, 168 h
# [6] = test system: SF-268; assay: Growth inhibition of human SF268 cells after 7 days by celltiter-glo assay; type: functional; settings: SF-268, 168 h
# [7] = test system: HT-29; assay: Growth inhibition of human HT-29 cells after 7 days by celltiter-glo assay; type: functional; settings: HT-29, 168 h
# [8] = test system: HCT-15; assay: Growth inhibition of human HCT15 cells after 7 days by celltiter-glo assay; type: functional; settings: HCT-15, 168 h
# [9] = Growth inhibition of human p53 deficient H1299 cells after 7 days by celltiter-glo assay; type: functional; settings: NCI-H1299, 168 h; summary of the method: as §1
# [10] = test system: NCI-H460; assay: Growth inhibition of human NCI-H460 cells after 7 days by celltiter-glo assay; type: functional; settings: NCI-H460, 168 h
# [11] = test system: SF-268; assay: Ratio of compound GI50 to chlorambucil GI50 for human SF268 cells; type: functional
smiles,measurement,setting,value
CON(CCCc1ccc(N(CCCl)CCCl)cc1)C1O[C@@H](CO)[C@H](O)[C@H](O)[C@H]1O (stereo partly specified),GI50,[1],3.1 µM
same,GI50,[2],2.5 µM
same,GI50,[3],7.9 µM
same,GI50,[4],2 µM
same,GI50,[5],4.1 µM
same,GI50,[6],2.3 µM
same,GI50,[7],2.1 µM
same,GI50,[8],1.4 µM
same,GI50,[9],1.3 µM
same,GI50,[10],7.9 µM
CON(CCCc1ccc(N(CCCl)CCCl)cc1)C1OC[C@@H](O)[C@@H](O)[C@@H]1O (stereo partly specified),GI50,[1],2 µM
same,GI50,[2],2 µM
same,GI50,[3],4.6 µM
same,GI50,[4],1.6 µM
same,GI50,[5],3.3 µM
same,GI50,[6],1.8 µM
same,GI50,[7],1.5 µM
same,GI50,[8],0.9 µM
same,GI50,[9],0.73 µM
same,GI50,[10],5 µM
CON(CCCc1ccc(N(CCCl)CCCl)cc1)[C@@H]1OC[C@@H](O)[C@H]1O,GI50,[1],3.1 µM
same,GI50,[2],2.6 µM
same,GI50,[3],8 µM
same,GI50,[4],4.1 µM
same,GI50,[5],5 µM
same,GI50,[6],2.4 µM
same,GI50,[7],1.6 µM
same,GI50,[8],0.77 µM
same,GI50,[9],1.1 µM
same,GI50,[10],7.8 µM
CON(CCCc1ccc(N(CCCl)CCCl)cc1)C1O[C@H](CO)[C@@H](O[C@@H]2O[C@H](CO)[C@H](O)[C@H](O)[C@H]2O)[C@H](O)[C@@H]1O (stereo partly specified),GI50,[1],56 µM
same,GI50,[2],35 µM
same,GI50,[3],26 µM
same,GI50,[4],38 µM
same,GI50,[5],43 µM
same,GI50,[6],19.1 µM
same,GI50,[7],34 µM
same,GI50,[8],31 µM
same,GI50,[9],24 µM
same,GI50,[10],57.7 µM
CON(CCCc1ccc(N(CCCl)CCCl)cc1)[C@@H]1OC[C@@H](O)[C@H](O)[C@H]1O,GI50,[1],2.3 µM
same,GI50,[2],2.2 µM
same,GI50,[3],0.91 µM
same,GI50,[4],1.5 µM
same,GI50,[5],2.3 µM
same,GI50,[6],1.4 µM
same,GI50,[7],1.6 µM
same,GI50,[8],0.9 µM
same,GI50,[9],0.83 µM
same,GI50,[10],4.5 µM
CON(CCCc1ccc(N(CCCl)CCCl)cc1)C1O[C@H](C)[C@H](O)[C@H](O)[C@H]1O (stereo partly specified),GI50,[1],9.6 µM
same,GI50,[2],1.7 µM
same,GI50,[3],3 µM
same,GI50,[4],2.6 µM
same,GI50,[5],4.1 µM
same,GI50,[6],1.7 µM
same,GI50,[7],6.7 µM
same,GI50,[8],0.82 µM
same,GI50,[9],3.5 µM
same,GI50,[10],5.9 µM
CON(CCCc1ccc(N(CCCl)CCCl)cc1)C1OC[C@@H](O)[C@@H](O)[C@H]1O (stereo partly specified),GI50,[1],2.8 µM
same,GI50,[2],2 µM
same,GI50,[3],1.1 µM
same,GI50,[4],2.4 µM
same,GI50,[5],3.8 µM
same,GI50,[6],1.9 µM
same,GI50,[7],2.3 µM
same,GI50,[8],1.8 µM
same,GI50,[9],3.6 µM
same,GI50,[10],5.9 µM
CON(CCCc1ccc(N(CCCl)CCCl)cc1)C1O[C@@H](CO)[C@H](O)[C@@H](O)[C@H]1O (stereo partly specified),GI50,[1],4.1 µM
same,GI50,[2],2.9 µM
same,GI50,[3],2.2 µM
same,GI50,[4],3.7 µM
same,GI50,[5],4.9 µM
same,GI50,[6],2 µM
same,GI50,[7],3.4 µM
same,GI50,[8],2.2 µM
same,GI50,[9],1.2 µM
same,GI50,[10],9.8 µM
CON(CCCc1ccc(N(CCCl)CCCl)cc1)C1O[C@H](CO)[C@@H](O)[C@@H](O)[C@H]1O (stereo partly specified),GI50,[1],3.4 µM
same,GI50,[2],3 µM
same,GI50,[3],9.3 µM
same,GI50,[4],4.4 µM
same,GI50,[5],5.8 µM
same,GI50,[6],3.1 µM
same,GI50,[7],0.6 µM
same,GI50,[8],0.97 µM
same,GI50,[9],0.53 µM
same,GI50,[10],9.5 µM
[O-]/[N+](=C\[C@@H](O)[C@H](O)CO)CCCc1ccc(N(CCCl)CCCl)cc1,GI50,[1],3 µM
same,GI50,[2],2.6 µM
same,GI50,[3],2 µM
same,GI50,[4],1.7 µM
same,GI50,[5],3.6 µM
same,GI50,[6],1.2 µM
same,GI50,[7],3.2 µM
same,GI50,[8],2.5 µM
same,GI50,[9],1.07 µM
same,GI50,[10],3.8 µM
CON(CCCc1ccc(N(CCCl)CCCl)cc1)C1O[C@@H](C)[C@@H](OCc2ccccc2)[C@@H](OCc2ccccc2)[C@@H]1OCc1ccccc1 (stereo partly specified),GI50,[1],6.4 µM
same,GI50,[2],7.2 µM
same,GI50,[3],4 µM
same,GI50,[4],9.5 µM
same,GI50,[5],10 µM
same,GI50,[6],5.7 µM
same,GI50,[7],7.5 µM
same,GI50,[8],4.6 µM
same,GI50,[9],3.3 µM
same,GI50,[10],15.8 µM
CON(CCCc1ccc(N(CCCl)CCCl)cc1)[C@H]1C[C@@H](O)[C@H](O)[C@@H](C)O1,GI50,[1],3.1 µM
same,GI50,[2],3.2 µM
same,GI50,[3],3.1 µM
same,GI50,[4],3.8 µM
same,GI50,[5],5.5 µM
same,GI50,[6],2.3 µM
same,GI50,[7],3.2 µM
same,GI50,[8],2.5 µM
same,GI50,[9],4.8 µM
same,GI50,[10],5.7 µM
C[C@H]1O[C@@H](NNC(=O)CCCc2ccc(N(CCCl)CCCl)cc2)[C@H](O)[C@@H](O)[C@H]1O,GI50,[1],28 µM
same,GI50,[2],22 µM
same,GI50,[3],6.3 µM
same,GI50,[4],11 µM
same,GI50,[5],24 µM
same,GI50,[6],5.8 µM
same,GI50,[7],16.7 µM
same,GI50,[8],> 100 µM
same,GI50,[9],8.7 µM
same,GI50,[10],51 µM
O=C(CCCc1ccc(N(CCCl)CCCl)cc1)N/N=C/[C@@H](O)[C@H](O)CO,GI50,[1],7.5 µM
same,GI50,[2],6.2 µM
same,GI50,[3],4.2 µM
same,GI50,[4],4.1 µM
same,GI50,[5],9.5 µM
same,GI50,[6],2.6 µM
same,GI50,[7],4.8 µM
same,GI50,[8],7.3 µM
same,GI50,[9],2.6 µM
same,GI50,[10],10.8 µM
CON(CCCc1ccc(N(CCCl)CCCl)cc1)[C@@H]1O[C@H]2[C@H](OC(=O)[C@H]2O)[C@H]1O,GI50,[1],3.7 µM
same,GI50,[2],5.2 µM
same,GI50,[3],1.1 µM
same,GI50,[4],1.3 µM
same,RatioGI50,[11],12
same,GI50,[5],1.9 µM
same,GI50,[6],0.46 µM
same,GI50,[7],3.6 µM
same,GI50,[8],0.99 µM
same,GI50,[9],0.4 µM
same,GI50,[10],3.8 µM
